{"source": "ChEMBL document CHEMBL4382192", "about": "“Discovery of a potent dual ALK and EGFR T790M inhibitor” (Eur J Med Chem, 2017)", "key": {"[1]": {"biological_target": "LIM domain kinase 1 (Homo sapiens) (UniProt P53667)", "test": "Binding affinity to wild-type human full length LIMK1 (M1 to D647 residues) expressed in bacterial expression system assessed as residual binding level at 1 uM by Kinomescan method relative to control", "how_it_was_run": "(§1)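 Single-point kinome-wide KINOMEscan binding panel, test compound at 1 μM, run by the provider's standard protocol.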"}, "[2]": {"biological_target": "Tyrosine-protein kinase CSK (Homo sapiens) (UniProt P41240)", "test": "Binding affinity to wild-type human full length CSK (M1 to L450 residues) expressed in bacterial expression system assessed as residual binding level at 1 uM by Kinomescan method relative to control"}, "[3]": {"biological_target": "Rho-associated protein kinase 1 (Homo sapiens) (UniProt Q13464)", "sequence (Q13464 2-1354 limits assumed)": "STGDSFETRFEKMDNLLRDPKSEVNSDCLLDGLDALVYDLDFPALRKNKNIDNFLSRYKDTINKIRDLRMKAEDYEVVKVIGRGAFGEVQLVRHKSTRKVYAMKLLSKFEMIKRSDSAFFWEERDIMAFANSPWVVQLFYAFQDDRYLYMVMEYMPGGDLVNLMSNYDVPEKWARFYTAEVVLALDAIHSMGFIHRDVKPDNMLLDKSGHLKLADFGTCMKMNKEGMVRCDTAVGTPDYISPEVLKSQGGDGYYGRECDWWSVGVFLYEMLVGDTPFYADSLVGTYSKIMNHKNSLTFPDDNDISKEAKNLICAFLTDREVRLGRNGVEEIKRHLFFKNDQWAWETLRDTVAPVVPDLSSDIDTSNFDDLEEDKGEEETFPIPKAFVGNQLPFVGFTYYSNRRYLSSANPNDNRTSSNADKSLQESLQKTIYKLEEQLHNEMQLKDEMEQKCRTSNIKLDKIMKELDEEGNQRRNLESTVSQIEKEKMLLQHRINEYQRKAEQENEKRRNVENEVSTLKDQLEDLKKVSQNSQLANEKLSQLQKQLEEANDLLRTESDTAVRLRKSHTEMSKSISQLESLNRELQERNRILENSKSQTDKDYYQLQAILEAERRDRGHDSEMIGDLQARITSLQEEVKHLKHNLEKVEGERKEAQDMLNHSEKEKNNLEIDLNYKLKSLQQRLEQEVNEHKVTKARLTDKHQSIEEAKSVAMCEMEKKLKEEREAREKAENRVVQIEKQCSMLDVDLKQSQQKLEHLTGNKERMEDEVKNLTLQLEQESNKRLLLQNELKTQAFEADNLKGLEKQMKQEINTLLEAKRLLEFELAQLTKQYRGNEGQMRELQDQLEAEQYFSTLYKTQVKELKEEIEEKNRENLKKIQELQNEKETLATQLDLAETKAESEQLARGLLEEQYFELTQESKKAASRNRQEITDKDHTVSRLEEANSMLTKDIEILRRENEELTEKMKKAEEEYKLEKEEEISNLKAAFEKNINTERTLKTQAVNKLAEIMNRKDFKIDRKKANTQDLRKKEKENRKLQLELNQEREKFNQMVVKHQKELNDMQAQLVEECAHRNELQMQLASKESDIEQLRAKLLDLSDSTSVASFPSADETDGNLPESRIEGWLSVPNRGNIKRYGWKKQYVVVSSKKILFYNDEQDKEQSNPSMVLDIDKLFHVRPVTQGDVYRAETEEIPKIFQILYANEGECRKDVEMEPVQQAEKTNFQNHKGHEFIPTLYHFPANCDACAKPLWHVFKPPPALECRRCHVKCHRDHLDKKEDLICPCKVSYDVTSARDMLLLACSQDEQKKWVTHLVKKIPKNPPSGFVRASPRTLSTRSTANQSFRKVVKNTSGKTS", "test": "Binding affinity to wild-type human partial length ROCK1 (M1 to R415 residues) expressed in mammalian expression system assessed as residual binding level at 1 uM by Kinomescan method relative to control"}, "[4]": {"biological_target": "Tyrosine-protein kinase receptor UFO (Homo sapiens) (UniProt P30530)", "sequence (P30530 whole entry, the tested form may be a part)": "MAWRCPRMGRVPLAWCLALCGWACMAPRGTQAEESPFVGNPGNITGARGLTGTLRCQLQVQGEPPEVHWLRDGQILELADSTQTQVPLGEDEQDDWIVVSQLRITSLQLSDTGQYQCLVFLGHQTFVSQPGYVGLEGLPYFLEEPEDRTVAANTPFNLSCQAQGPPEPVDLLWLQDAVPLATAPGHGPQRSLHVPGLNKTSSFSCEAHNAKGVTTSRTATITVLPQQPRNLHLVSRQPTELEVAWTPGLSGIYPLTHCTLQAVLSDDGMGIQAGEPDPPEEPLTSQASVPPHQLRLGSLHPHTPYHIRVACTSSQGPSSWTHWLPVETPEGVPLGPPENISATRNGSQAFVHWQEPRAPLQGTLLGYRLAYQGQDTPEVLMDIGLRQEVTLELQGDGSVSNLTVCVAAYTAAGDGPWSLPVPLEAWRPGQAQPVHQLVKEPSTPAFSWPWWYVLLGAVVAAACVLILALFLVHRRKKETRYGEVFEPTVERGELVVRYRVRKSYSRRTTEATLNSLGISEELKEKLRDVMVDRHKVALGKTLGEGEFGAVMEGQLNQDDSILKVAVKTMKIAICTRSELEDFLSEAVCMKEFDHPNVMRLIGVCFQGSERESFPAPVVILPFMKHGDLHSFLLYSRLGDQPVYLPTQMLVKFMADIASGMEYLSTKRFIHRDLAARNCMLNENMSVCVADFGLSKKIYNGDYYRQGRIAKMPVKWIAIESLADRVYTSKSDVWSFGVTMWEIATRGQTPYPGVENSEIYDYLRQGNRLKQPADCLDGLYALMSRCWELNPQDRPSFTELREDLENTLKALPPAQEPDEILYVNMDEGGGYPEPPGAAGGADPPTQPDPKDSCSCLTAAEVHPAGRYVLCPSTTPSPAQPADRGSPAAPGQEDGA", "test": "Binding affinity to wild-type human partial length AXL (R497 to Y821 residues) expressed in bacterial expression system assessed as residual binding level at 1 uM by Kinomescan method relative to control"}, "[5]": {"biological_target": "Calcium/calmodulin-dependent protein kinase type 1D (Homo sapiens) (UniProt Q8IU85)", "sequence (Q8IU85 whole entry, looked up, the tested form may be a part)": "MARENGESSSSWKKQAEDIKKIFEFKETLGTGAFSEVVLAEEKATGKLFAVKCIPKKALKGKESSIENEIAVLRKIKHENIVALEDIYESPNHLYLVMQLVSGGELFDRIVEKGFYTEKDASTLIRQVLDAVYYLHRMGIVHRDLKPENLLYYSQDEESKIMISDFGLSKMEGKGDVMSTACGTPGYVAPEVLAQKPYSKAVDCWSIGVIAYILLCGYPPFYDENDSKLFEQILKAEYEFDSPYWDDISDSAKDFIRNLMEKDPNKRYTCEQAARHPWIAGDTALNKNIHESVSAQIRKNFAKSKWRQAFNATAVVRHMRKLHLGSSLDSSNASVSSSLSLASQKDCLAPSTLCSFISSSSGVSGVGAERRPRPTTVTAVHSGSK", "test": "Binding affinity to wild-type human partial length CAMK1D (M1 to K299 residues) expressed in bacterial expression system assessed as residual binding level at 1 uM by Kinomescan method relative to control"}, "[6]": {"biological_target": "Mitogen-activated protein kinase 10 (Homo sapiens) (UniProt P53779)", "sequence (P53779 whole entry, the tested form may be a part)": "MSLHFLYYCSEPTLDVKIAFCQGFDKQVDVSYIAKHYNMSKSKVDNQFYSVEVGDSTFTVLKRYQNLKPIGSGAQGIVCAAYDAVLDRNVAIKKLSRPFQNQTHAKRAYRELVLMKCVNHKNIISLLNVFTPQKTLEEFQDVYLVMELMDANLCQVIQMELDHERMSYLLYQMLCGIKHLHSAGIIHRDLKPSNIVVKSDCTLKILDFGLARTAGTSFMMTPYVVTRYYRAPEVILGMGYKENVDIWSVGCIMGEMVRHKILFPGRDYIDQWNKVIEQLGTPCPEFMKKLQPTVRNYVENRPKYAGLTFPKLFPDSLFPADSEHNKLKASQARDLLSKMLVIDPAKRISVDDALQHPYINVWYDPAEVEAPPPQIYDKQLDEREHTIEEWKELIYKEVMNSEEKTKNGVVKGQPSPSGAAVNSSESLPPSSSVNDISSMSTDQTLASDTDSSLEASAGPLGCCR", "test": "Binding affinity to wild-type human partial length JNK3 (V28 to Q422 residues) expressed in mammalian expression system assessed as residual binding level at 1 uM by Kinomescan method relative to control"}, "[7]": {"biological_target": "Calcium/calmodulin-dependent protein kinase type 1 (Homo sapiens) (UniProt Q14012)", "test": "Binding affinity to wild-type human full length CAMK1 (M1 to L370 residues) expressed in bacterial expression system assessed as residual binding level at 1 uM by Kinomescan method relative to control"}, "[8]": {"biological_target": "CYP2C19 (Homo sapiens, UniProt P33261)", "test": "Residual activity of CYP2C19 in human liver microsomes at 10 uM using S-mephenytoin 4-hydroxylase as substrate preincubated for 5 mins followed by NADPH addition measured after 15 mins by LC/MS/MS analysis relative to control", "conditions": "probe S-mephenytoin (4-hydroxylation)"}, "[9]": {"biological_target": "Serine/threonine-protein kinase tousled-like 2 (Homo sapiens) (UniProt Q86UE8)", "test": "Binding affinity to wild-type human partial length TLK2 (E424 to N749 residues) expressed in bacterial expression system assessed as residual binding level at 1 uM by Kinomescan method relative to control"}, "[10]": {"biological_target": "Cyclin-dependent kinase 7 (Homo sapiens) (UniProt P50613)", "test": "Binding affinity to wild-type human full length CDK7 (M1 to L344 residues) expressed in mammalian expression system assessed as residual binding level at 1 uM by Kinomescan method relative to control"}, "[11]": {"biological_target": "Cyclin-G-associated kinase (Homo sapiens) (UniProt O14976)", "test": "Binding affinity to wild-type human partial length GAK (G13 to Y338 residues) expressed in bacterial expression system assessed as residual binding level at 1 uM by Kinomescan method relative to control"}, "[12]": {"biological_target": "Phosphatidylinositol 4-kinase beta (Homo sapiens) (UniProt Q9UBF8)", "test": "Binding affinity to wild-type human full length PIK4CB (M1 to M828 residues) expressed in mammalian expression system assessed as residual binding level at 1 uM by Kinomescan method relative to control", "how_it_was_run": "as §1"}, "[13]": {"biological_target": "Cyclin-dependent kinase-like 3 (Homo sapiens) (UniProt Q8IVW4)", "sequence (Q8IVW4 whole entry, looked up, the tested form may be a part)": "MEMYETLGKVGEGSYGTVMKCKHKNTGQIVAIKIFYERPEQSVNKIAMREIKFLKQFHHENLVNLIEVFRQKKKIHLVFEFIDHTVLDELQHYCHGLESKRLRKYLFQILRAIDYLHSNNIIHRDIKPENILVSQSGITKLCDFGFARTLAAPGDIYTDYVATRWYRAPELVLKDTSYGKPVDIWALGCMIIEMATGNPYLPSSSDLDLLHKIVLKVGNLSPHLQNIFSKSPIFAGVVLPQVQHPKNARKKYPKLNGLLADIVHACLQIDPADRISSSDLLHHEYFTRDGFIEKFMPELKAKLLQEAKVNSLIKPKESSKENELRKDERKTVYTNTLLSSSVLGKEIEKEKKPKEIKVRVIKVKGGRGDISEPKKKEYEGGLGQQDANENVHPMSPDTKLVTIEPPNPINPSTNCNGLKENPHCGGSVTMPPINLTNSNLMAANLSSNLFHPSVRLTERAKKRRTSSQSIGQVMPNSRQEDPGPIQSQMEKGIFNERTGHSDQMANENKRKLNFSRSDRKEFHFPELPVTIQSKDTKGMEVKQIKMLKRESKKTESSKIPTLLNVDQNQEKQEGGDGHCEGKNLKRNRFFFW", "test": "Binding affinity to wild-type human partial length CDKL3 (M1 to D327 residues) expressed in bacterial expression system assessed as residual binding level at 1 uM by Kinomescan method relative to control"}, "[14]": {"test_system": "Receptor-type tyrosine-protein kinase FLT3 (Homo sapiens), P36888 [N841I]", "test": "Binding affinity to human partial length FLT3 N841I mutant (V592 to Y969 residues) expressed in bacterial expression system assessed as residual binding level at 1 uM by Kinomescan method relative to control", "how_it_was_run": "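Kinome-wide selectivity panel run by the KINOMEscan method, with the test compound at a single concentration of 1 μM. Wild-type and mutant kinases were profiled in the same screen.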"}, "[15]": {"biological_target": "Phosphatidylinositol 5-phosphate 4-kinase type-2 beta (Homo sapiens) (UniProt P78356)", "test": "Binding affinity to wild-type human full length PIP5K2B (M1 to T416 residues) expressed in bacterial expression system assessed as residual binding level at 1 uM by Kinomescan method relative to control", "how_it_was_run": "as §1"}, "[16]": {"biological_target": "Serine/threonine-protein kinase Nek9 (Homo sapiens) (UniProt Q8TD19)", "test": "Binding affinity to wild-type human partial length NEK9 (P32 to R328 residues) expressed in bacterial expression system assessed as residual binding level at 1 uM by Kinomescan method relative to control"}, "[17]": {"biological_target": "Cyclin-dependent kinase 4/cyclin D1 (Homo sapiens) (UniProt P11802+P24385)", "test": "Binding affinity to wild-type human full length CDK4/cyclinD1 (M1 to E303 residues) expressed in mammalian expression system assessed as residual binding level at 1 uM by Kinomescan method relative to control"}, "[18]": {"biological_target": "Insulin receptor (Homo sapiens, UniProt P06213)", "test": "Binding affinity to wild-type human partial length INSR (P997 to E1318 residues) expressed in mammalian expression system assessed as residual binding level at 1 uM by Kinomescan method relative to control"}, "[19]": {"biological_target": "Ephrin type-B receptor 1 (Homo sapiens) (UniProt P54762)", "test": "Binding affinity to wild-type human partial length EPHB1 (P589 to T911 residues) expressed in bacterial expression system assessed as residual binding level at 1 uM by Kinomescan method relative to control"}, "[20]": {"biological_target": "Cyclin-dependent kinase 17 (Homo sapiens) (UniProt Q00537)", "sequence (Q00537 whole entry, looked up, the tested form may be a part)": "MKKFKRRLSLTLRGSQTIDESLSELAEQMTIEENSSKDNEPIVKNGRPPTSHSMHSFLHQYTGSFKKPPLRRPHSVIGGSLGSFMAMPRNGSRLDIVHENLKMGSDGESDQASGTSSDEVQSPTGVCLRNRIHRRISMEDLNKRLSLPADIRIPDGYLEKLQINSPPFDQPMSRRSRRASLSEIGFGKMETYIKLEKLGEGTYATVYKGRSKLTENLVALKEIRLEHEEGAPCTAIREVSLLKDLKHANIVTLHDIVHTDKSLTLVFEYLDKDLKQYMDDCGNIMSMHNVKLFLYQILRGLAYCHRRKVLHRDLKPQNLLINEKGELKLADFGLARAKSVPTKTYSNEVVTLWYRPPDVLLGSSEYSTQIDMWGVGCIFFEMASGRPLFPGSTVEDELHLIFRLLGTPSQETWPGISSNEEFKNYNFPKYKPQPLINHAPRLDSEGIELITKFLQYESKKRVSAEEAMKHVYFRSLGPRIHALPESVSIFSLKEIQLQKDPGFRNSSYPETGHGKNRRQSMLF", "test": "Binding affinity to wild-type human full length PCTK2 (M1 to F523 residues) expressed in bacterial expression system assessed as residual binding level at 1 uM by Kinomescan method relative to control", "how_it_was_run": "as §1"}, "[21]": {"biological_target": "Serine/threonine-protein kinase ICK (Homo sapiens) (UniProt Q9UPZ9)", "sequence (Q9UPZ9 whole entry, the tested form may be a part)": "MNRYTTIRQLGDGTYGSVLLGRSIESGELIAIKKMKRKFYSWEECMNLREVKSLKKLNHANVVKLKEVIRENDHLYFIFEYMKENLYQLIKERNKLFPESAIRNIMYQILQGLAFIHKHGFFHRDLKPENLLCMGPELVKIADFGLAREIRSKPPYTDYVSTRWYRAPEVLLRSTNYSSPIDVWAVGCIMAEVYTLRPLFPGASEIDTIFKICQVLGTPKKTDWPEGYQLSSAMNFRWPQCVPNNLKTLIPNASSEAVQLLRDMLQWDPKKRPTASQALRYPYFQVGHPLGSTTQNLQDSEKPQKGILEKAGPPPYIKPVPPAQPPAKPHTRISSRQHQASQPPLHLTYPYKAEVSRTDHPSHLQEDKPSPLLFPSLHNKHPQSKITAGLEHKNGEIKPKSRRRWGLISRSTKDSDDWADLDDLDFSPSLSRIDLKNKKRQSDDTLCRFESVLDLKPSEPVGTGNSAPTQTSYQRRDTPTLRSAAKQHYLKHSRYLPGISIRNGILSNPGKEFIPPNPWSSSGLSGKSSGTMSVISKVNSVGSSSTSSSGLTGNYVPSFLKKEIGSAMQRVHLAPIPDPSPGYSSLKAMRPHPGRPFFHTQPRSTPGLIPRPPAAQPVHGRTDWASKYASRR", "test": "Binding affinity to wild-type human partial length ICK (M1 to P314 residues) expressed in mammalian expression system assessed as residual binding level at 1 uM by Kinomescan method relative to control"}, "[22]": {"biological_target": "CYP2D6 (Homo sapiens, UniProt P10635)", "test": "Residual activity of CYP2D6 in human liver microsomes at 10 uM using dextromethorphan O-demethylase as substrate preincubated for 5 mins followed by NADPH addition measured after 15 mins by LC/MS/MS analysis relative to control", "conditions": "probe dextromethorphan (O-demethylation)"}, "[23]": {"biological_target": "Serine/threonine-protein kinase WNK3 (Homo sapiens) (UniProt Q9BYP7)", "test": "Binding affinity to wild-type human partial length WNK3 (M1 to D434 residues) expressed in mammalian expression system assessed as residual binding level at 1 uM by Kinomescan method relative to control"}}}
{"smiles": "C=CC(=O)Nc1cc(Nc2ncc(Cl)c(Nc3ccccc3S(=O)(=O)C(C)C)n2)c(OC)cc1N(C)CCN(C)C", "values": [{"measurement": "Activity", "setting": "[1]", "result": 87, "unit": "%"}, {"measurement": "Activity", "setting": "[2]", "result": 69, "unit": "%"}, {"measurement": "Activity", "setting": "[3]", "result": 46, "unit": "%"}, {"measurement": "Activity", "setting": "[4]", "result": 10, "unit": "%"}, {"measurement": "Activity", "setting": "[5]", "result": 9.9, "unit": "%"}, {"measurement": "Activity", "setting": "[6]", "result": 82, "unit": "%"}, {"measurement": "Activity", "setting": "[7]", "result": 40, "unit": "%"}, {"measurement": "Activity at […], 10 µM", "setting": "[8]", "result": 86, "unit": "%"}, {"measurement": "Activity", "setting": "[9]", "result": 93, "unit": "%"}, {"measurement": "Activity", "setting": "[10]", "result": 21, "unit": "%"}, {"measurement": "Activity", "setting": "[11]", "result": 29, "unit": "%"}, {"measurement": "Activity", "setting": "[12]", "result": 69, "unit": "%"}, {"measurement": "Activity", "setting": "[13]", "result": 66, "unit": "%"}, {"measurement": "Activity", "setting": "[14]", "result": 6.8, "unit": "%"}, {"measurement": "Activity", "setting": "[15]", "result": 55, "unit": "%"}, {"measurement": "Activity", "setting": "[16]", "result": 70, "unit": "%"}, {"measurement": "Activity", "setting": "[17]", "result": 94, "unit": "%"}, {"measurement": "Activity", "setting": "[18]", "result": 0, "unit": "%"}, {"measurement": "Activity", "setting": "[19]", "result": 38, "unit": "%"}, {"measurement": "Activity", "setting": "[20]", "result": 74, "unit": "%"}, {"measurement": "Activity", "setting": "[21]", "result": 65, "unit": "%"}, {"measurement": "Activity at […], 10 µM", "setting": "[22]", "result": 90, "unit": "%"}, {"measurement": "Activity", "setting": "[23]", "result": 100, "unit": "%"}]}
